Laboratory results taken from ChEMBL document CHEMBL4265908, “Structure-activity and structure-property relationships of novel Nrf2 activators with a 1,2,4-oxadiazole core and their therapeutic effects on acetaminophen (APAP)-induced acute liver injury” (Eur J Med Chem, 2018).
In brackets after ≈: the same amount, converted by molar mass.

Legend:
[1] = target: T1, Nuclear factor erythroid 2-related factor 2 (Homo sapiens) (UniProt Q16236); assay: Activation of Nrf2 in human HepG2-ARE-C8 cells assessed as induction of ARE-mediated luciferase activity at 20 uM after 24 hrs by luciferase reporter gene assay relative to control; format: cell-based
T1 sequence (whole entry): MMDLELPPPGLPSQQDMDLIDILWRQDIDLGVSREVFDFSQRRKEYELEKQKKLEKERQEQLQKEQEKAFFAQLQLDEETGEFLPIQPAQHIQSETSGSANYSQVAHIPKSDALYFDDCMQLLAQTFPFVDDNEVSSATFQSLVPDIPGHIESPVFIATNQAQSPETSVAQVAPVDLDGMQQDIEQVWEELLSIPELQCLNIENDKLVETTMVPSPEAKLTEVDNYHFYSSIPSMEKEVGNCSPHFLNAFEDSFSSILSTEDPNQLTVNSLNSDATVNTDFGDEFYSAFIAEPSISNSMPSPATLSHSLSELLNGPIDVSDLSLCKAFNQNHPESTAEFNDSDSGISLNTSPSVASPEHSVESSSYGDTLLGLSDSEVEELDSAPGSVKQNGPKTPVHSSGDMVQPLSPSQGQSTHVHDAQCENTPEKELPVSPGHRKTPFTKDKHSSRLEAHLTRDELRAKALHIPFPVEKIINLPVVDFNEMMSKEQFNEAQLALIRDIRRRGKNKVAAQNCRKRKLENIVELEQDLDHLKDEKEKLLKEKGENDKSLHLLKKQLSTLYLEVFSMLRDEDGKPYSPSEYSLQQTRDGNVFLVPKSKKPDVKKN
Summary of the method: (§1)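 HepG2-ARE-C8 cells stably carrying ARE-luciferase, grown in DMEM with 10% FBS at 37 °C and 5% CO2. Seeded at 5 × 10^4 cells/well, left overnight, then given compound diluted from a 10 mM DMSO stock for 24 h. Cells lysed and luciferase read as RLU. Inductivity = (RLUtest − RLUblank)/(RLUcontrol − RLUblank), with DMSO as control. Mean ± SEM of three experiments.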

[2] = target: T1, Nuclear factor erythroid 2-related factor 2 (Homo sapiens); assay: Activation of Nrf2 in human HepG2-ARE-C8 cells assessed as induction of ARE-mediated luciferase activity at 1 uM after 24 hrs by luciferase reporter gene assay relative to control; format: cell-based; summary of the method: as §1
HepG2 = assay: Cytotoxicity against human HepG2 cells at 80 uM after 24 hrs by MTT assay; format: cell-based; conditions: hepg2, 24 h
[3] = target: T1, Nuclear factor erythroid 2-related factor 2 (Homo sapiens); assay: Activation of Nrf2 in human HepG2-ARE-C8 cells assessed as induction of ARE-mediated luciferase activity at 0.01 uM after 24 hrs by luciferase reporter gene assay relative to control; format: cell-based; summary of the method: as §1
[4] = target: T1, Nuclear factor erythroid 2-related factor 2 (Homo sapiens); assay: Activation of Nrf2 in human HepG2-ARE-C8 cells assessed as induction of ARE-mediated luciferase activity at 80 uM after 24 hrs by luciferase reporter gene assay relative to control; format: cell-based; summary of the method: as §1
[5] = target: T1, Nuclear factor erythroid 2-related factor 2 (Homo sapiens); assay: Activation of Nrf2 in human HepG2-ARE-C8 cells assessed as induction of ARE-mediated luciferase activity at 0.1 uM after 24 hrs by luciferase reporter gene assay relative to control; format: cell-based; summary of the method: as §1
[6] = target: T1, Nuclear factor erythroid 2-related factor 2 (Homo sapiens); assay: Activation of Nrf2 in human HepG2-ARE-C8 cells assessed as induction of ARE-mediated luciferase activity at 40 uM after 24 hrs by luciferase reporter gene assay relative to control; format: cell-based; summary of the method: as §1
[7] = Intrinsic aqueous solubility of the compound by potentiometric titration method; format: physicochemical
Summary of the method: (§2)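 Intrinsic aqueous solubility and logD at pH 7.4 determined by Avdeef-Bucher potentiometric titration on a pION Gemini Profiler.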

[8] = Lipophilicity, log D of the compound at pH 7.4 by potentiometric titration method; format: physicochemical; conditions: buffer; summary of the method: as §2

| Structure (SMILES) | Activity [1] | Activity [2] | Activity (HepG2) | Activity [3] | Activity [4] | Activity [5] | Activity [6] | solubility [7] [µM] | logD [8] |
| --- | --- | --- | --- | --- | --- | --- | --- | --- | --- |
| Fc1ccc(-c2nc(-c3ccc4nc[nH]c4c3)no2)c(Br)c1 | 12.1 | 4.18 | Non-Toxic | 1.01 | 25.1 | 2.65 | 21.6 | – | – |
| Fc1ccc(-c2nc(-c3ccc4ccccc4c3)no2)cc1F | 1.96 | 1.52 | Non-Toxic | 1.16 | 3.57 | 1.27 | 1.96 | – | – |
| Fc1ccc(-c2nc(-c3ccc4nc[nH]c4c3)no2)cc1Br | 3.46 | 1.89 | Non-Toxic | 1.68 | 4.84 | 1.36 | 3.92 | – | – |
| Fc1ccc(-c2nc(-c3ccc4nc[nH]c4c3)no2)cc1Cl | 7.53 | 3.22 | – | 1.04 | 12.5 | 3.88 | 9.59 | – | – |
| CC(C)(C)c1ccc(-c2noc(-c3ccc(F)c(F)c3)n2)cc1 | 8.35 | 2.91 | Non-Toxic | 1.35 | 24 | 2.88 | 13.2 | 91 (≈ 28.6 µg/mL) | 3.92 |
| Fc1ccc(F)c(-c2nc(-c3ccc4nc[nH]c4c3)no2)c1 | 16.9 | 5.24 | Non-Toxic | 2.31 | 21.9 | 4.15 | 20.2 | – | – |
| COc1cc(OC)cc(-c2noc(-c3ccc(F)c(F)c3)n2)c1 | 3.45 | 2.15 | Non-Toxic | 1.87 | 4.45 | 1.91 | 3.55 | – | – |
| Fc1ccc(-c2nc(-c3cnccn3)no2)cc1F | 1.81 | 1.95 | Non-Toxic | 1.13 | 3.35 | 1.43 | 2.83 | – | – |
| Fc1ccc(-c2nc(-c3cccc4[nH]ccc34)no2)cc1F | 2.36 | 2.01 | Non-Toxic | 0.83 | 4.02 | 1.88 | 3.77 | – | – |
| Fc1ccc(-c2noc(-c3ccc(F)c(F)c3)n2)nc1 | 2.95 | 2.17 | Non-Toxic | 0.96 | 6.35 | 1.97 | 5.79 | – | – |
| Clc1cccc(-c2nc(-c3ccc4nc[nH]c4c3)no2)c1 | 12.8 | 4.78 | Non-Toxic | 1.74 | 19.1 | 3.23 | 13.2 | – | – |
| Fc1ccc(-c2nc(-c3ccc4nc[nH]c4c3)no2)c(F)c1 | 4.58 | 2.48 | Non-Toxic | 1.62 | 8.36 | 2.17 | 7.34 | – | – |
| Fc1ccccc1-c1nc(-c2ccc3nc[nH]c3c2)no1 | 12.7 | 12 | Non-Toxic | 2.01 | 19.1 | 4.51 | 15 | – | – |
| Fc1ccc(-c2nc(-c3cccnc3)no2)cc1F | 3.15 | 2.02 | Non-Toxic | 1.45 | 4.15 | 1.71 | 3.15 | – | – |
| Fc1ccc(-c2nc(-c3ccccn3)no2)cc1F | 1.31 | 1.05 | Non-Toxic | 0.65 | 2.55 | 0.83 | 1.32 | – | – |
| Fc1ccc(-c2nc(-c3ncccc3F)no2)cc1F | 1.75 | 1.56 | Non-Toxic | 1.15 | 2.95 | 1.25 | 2.52 | – | – |
| Fc1cc(F)c(-c2nc(-c3ccc4nc[nH]c4c3)no2)cc1F | 3.95 | 2.15 | Non-Toxic | 1.55 | 7.92 | 1.86 | 4.36 | – | – |

| Structure (SMILES) | Activity [1] | Activity [2] | Activity (HepG2) | Activity [3] | Activity [4] | Activity [5] | Activity [6] | solubility [7] [µM] | logD [8] |
| --- | --- | --- | --- | --- | --- | --- | --- | --- | --- |
| Fc1ccc(-c2nc(-c3ccccc3F)no2)cc1F | 4.85 | 4.25 | Non-Toxic | 3.85 | 6.95 | 3.96 | 5.91 | – | – |
| Fc1ccc(-c2nc(-c3ccccc3Br)no2)cc1F | 1.98 | 1.76 | Non-Toxic | 0.58 | 3.63 | 1.16 | 2.63 | – | – |
| Brc1ccc(-c2nc(-c3ccc4nc[nH]c4c3)no2)cc1 | 13.4 | 0.87 | Non-Toxic | 0.22 | 2.75 | 0.25 | 3.44 | – | – |
| Fc1ccc(-c2nc(-c3ccncc3)no2)cc1F | 1.29 | 1.07 | Non-Toxic | 1.08 | 2.88 | 1.62 | 1.72 | – | – |
| Fc1ccc(-c2nc(-c3ccc4nc[nH]c4c3)no2)c(Cl)c1 | 11.8 | 4.22 | Non-Toxic | 0.68 | 18.3 | 2.98 | 14.7 | – | – |
| Clc1ccc(-c2nc(-c3ccc4nc[nH]c4c3)no2)cc1 | 15.5 | 1.64 | Non-Toxic | 0.33 | 14.1 | 0.72 | 18.5 | – | – |
| Fc1ccc(-c2nc(-c3ncccn3)no2)cc1F | 2.05 | 1.07 | Non-Toxic | 0.92 | 5.82 | 1.06 | 2.95 | – | – |
| Fc1ccc(-c2nc(-c3ccc(Cl)cc3)no2)cc1F | 7.65 | 3.85 | Non-Toxic | 2.85 | 9.95 | 3.06 | 8.29 | – | – |
| Fc1cc(F)c(-c2nc(-c3ccc4nc[nH]c4c3)no2)cc1Cl | 3.35 | 1.26 | Non-Toxic | 1.94 | 7.61 | 1.18 | 5.14 | – | – |
| Fc1ccc(-c2noc(-c3ccc(F)c(F)c3)n2)cc1 | 3.75 | 2.05 | Non-Toxic | 1.76 | 6.93 | 2.12 | 5.68 | – | – |
| Fc1cccc(-c2nc(-c3ccc4nc[nH]c4c3)no2)c1F | 4.55 | 3.7 | Non-Toxic | 1.77 | 16.5 | 2.22 | 10.7 | – | – |
| Fc1cccc(-c2noc(-c3ccc(F)c(F)c3)n2)c1 | 2.76 | 2.05 | Non-Toxic | 0.92 | 5.46 | 1.81 | 3.45 | – | – |
| Fc1cccc(-c2nc(-c3ccc4nc[nH]c4c3)no2)c1 | 8.83 | 4.49 | Non-Toxic | 1.21 | 14.1 | 2.69 | 12.4 | – | – |
| Fc1ccc(-c2noc(-c3ccc(F)c(F)c3)n2)cc1F | 1.73 | 1.73 | Non-Toxic | 1.42 | 2.56 | 1.36 | 2.68 | – | – |
| CC(=O)c1ccc(-c2noc(-c3ccc(F)c(F)c3)n2)cc1 | 2.61 | 2.04 | Non-Toxic | 1.25 | 5.01 | 2.03 | 3.78 | – | – |
| Fc1ccc(-c2nc(-c3ccc4[nH]cnc4c3)no2)cc1Cl | – | – | Non-Toxic | – | – | – | – | – | – |
